In PMC9742152 (ChemMedChem, 2022):
Like-named read-outs stand apart in the source and are kept apart here.

Key:
[1] = test system: MCF-7 breast cancer cells; assay: Anti-proliferative assay, MCF-7 cells; type: cell-based, human; details: read-out: GI50 MCF-7
How it was run: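 MCF-7 cells kept at 37 °C, 5% CO2 in RPMI 1640 with 17% FBS, 2 mM L-glutamine and gentamicin, in full (not estrogen-deprived) media; seeded 5000 cells/well, grown 24 h without compound, then exposed to test compound at 10−9–10−4 M or vehicle. Cell protein measured by sulforhodamine B staining at 96 h; GI50 is the mean of two determinations.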

[2] = test system: MDA MB-231 breast cancer cells; assay: Anti-proliferative assay, MDA MB-231 cells; type: cell-based, human; details: read-out: GI50 MDA MB-231
How it was run: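 MDA MB-231 cells kept at 37 °C, 5% CO2 in RPMI-1640 with 10% FBS, penicillin and streptomycin; seeded 8000 cells/well, allowed to adhere 24 h, then given test compound or vehicle. BrdU incorporation kit assay run at 48 h; signal expressed as percent of mean control to derive GI50; experiments in triplicate, mean of three determinations.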

[3] = test system: HOP-62; assay: NCI 60-cell line assay, Lung HOP-62; type: cell-based
[4] = test system: HCT-116; assay: NCI 60-cell line assay, Colon HCT-116; type: cell-based
[5] = test system: SF-539; assay: NCI 60-cell line assay, CNS SF-539; type: cell-based; details: read-out: GI50 CNS SF-539
[6] = test system: UACC-62; assay: NCI 60-cell line assay, Melanoma UACC-62; type: cell-based
[7] = test system: OVCAR-3; assay: NCI 60-cell line assay, Ovarian OVCAR-3; type: cell-based
[8] = test system: SN12C; assay: NCI 60-cell line assay, Renal SN12C; type: cell-based; details: read-out: GI50 Renal SN12C
[9] = test system: NCI-60 cell line panel; assay: NCI 60-cell line assay, mean over whole panel; type: cell-based; details: for IC50: read-out: MGM (mean concentration that caused 50% growth inhibition in all 60 cell lines)
[10] = test system: Bovine brain tubulin; assay: Inhibition of tubulin assembly; type: biochemical; details: for IC50: read-out: Tubulin assembly IC50, 10 μM tubulin, mean ±SD
[11] = test system: Bovine brain tubulin; assay: Inhibition of [3H]colchicine binding to tubulin; details: 5 μM inhibitor, 5.0 μM [3H]colchicine, 1.0 μM tubulin, mean ±SD
[12] = Hydrolysis in wet DMSO-d6 at 25 °C followed by 1H NMR; details: for % hydrolysed (conversion into the phenol) after 30 days: wet DMSO-d6, room temperature, water/substrate ~60:1
[13] = target: T1, steroid sulfatase (STS) (Homo sapiens, UniProt P08842); assay: In vitro cell-free sulfatase assay, JEG-3 lysate; type: biochemical
T1 sequence (P08842 22-583): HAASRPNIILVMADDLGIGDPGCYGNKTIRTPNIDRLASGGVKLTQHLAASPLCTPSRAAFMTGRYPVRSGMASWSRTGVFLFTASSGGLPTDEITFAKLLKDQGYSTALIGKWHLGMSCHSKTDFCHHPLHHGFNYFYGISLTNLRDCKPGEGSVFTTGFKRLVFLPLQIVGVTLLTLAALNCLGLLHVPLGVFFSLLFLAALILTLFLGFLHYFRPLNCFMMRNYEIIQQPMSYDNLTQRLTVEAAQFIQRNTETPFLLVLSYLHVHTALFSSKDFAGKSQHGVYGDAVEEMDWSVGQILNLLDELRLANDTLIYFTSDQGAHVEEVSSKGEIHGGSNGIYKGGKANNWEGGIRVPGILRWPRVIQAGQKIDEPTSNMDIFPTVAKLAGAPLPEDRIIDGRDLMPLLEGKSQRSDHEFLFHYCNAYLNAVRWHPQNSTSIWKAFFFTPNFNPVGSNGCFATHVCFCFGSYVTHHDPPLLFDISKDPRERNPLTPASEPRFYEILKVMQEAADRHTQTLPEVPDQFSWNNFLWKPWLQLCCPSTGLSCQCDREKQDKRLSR

[14] = target: T1, steroid sulfatase (STS); assay: In vitro whole cell sulfatase assay, intact JEG-3 cells; type: cell-based
[15] = cited from earlier work
[16] = MCF-7, full media, 96 h, mean of two determinations
[17] = NCI-60, mean of three determinations
[18] = wet DMSO-d6, 25 °C, 0 days, 1H NMR
[19] = wet DMSO-d6, 25 °C, 15 days, 1H NMR
[20] = wet DMSO-d6, 25 °C, 30 days, 1H NMR
[21] = Homo sapiens, HOP-62, read-out: GI50 Lung HOP-62
[22] = Homo sapiens, HCT-116, read-out: GI50 Colon HCT-116
[23] = Homo sapiens, UACC-62, read-out: GI50 Melanoma UACC-62
[24] = Homo sapiens, OVCAR-3, read-out: GI50 Ovarian OVCAR-3

C[C@]12CC[C@@H]3c4cc(OC(F)F)c(OS(N)(=O)=O)cc4CC[C@H]3[C@@H]1CC[C@@H]2OS(N)(=O)=O [Compound 10, 2-Difluoromethoxy-3–17β-bis-sulfamoyloxyestra-1,3,5(10)-triene]
GI50 [1, 16]: 280 nM | GI50 ([2]; MDA MB-231, 48 h, mean of three determinations): 740 nM | GI50 ([3]; read-out: GI50 Lung HOP-62, NCI-60, mean of three determinations): 1980 nM | GI50 ([4]; read-out: GI50 Colon HCT-116, NCI-60, mean of three determinations): 474 nM | GI50 [5, 17]: 266 nM | GI50 ([6]; read-out: GI50 Melanoma UACC-62, NCI-60, mean of three determinations): 564 nM | GI50 ([7]; read-out: GI50 Ovarian OVCAR-3, NCI-60, mean of three determinations): 527 nM | GI50 [8, 17]: 567 nM | overall anti-proliferative activity in NCI 60-cell line panel (in words) ([9]; average GI50, NCI-60): sub-micromolar | IC50 ([9]; all 60 cell lines): 661 nM | IC50 [10]: 3900 ± 500 nM | fold less active than CA-4 in tubulin assembly ([10]; vs CA-4): about 3 fold | Colchicine binding (% Inhibition) [11]: 19 ± 0.5% | % of the compound in the reaction mixture, 0 days [12, 18]: 100% | % of the compound in the reaction mixture, 15 days [12, 19]: 32% | % of the compound in the reaction mixture, 30 days [12, 20]: 8% | T1/2 of hydrolysis ([12]; wet DMSO-d6, estimated from Table 1): ~ 10 days | % hydrolysed (conversion into the phenol) after 30 days ([12]; 30 days): 92%

C[C@]12CC[C@@H]3c4cc(OC(F)F)c(O)cc4CC[C@H]3[C@@H]1CC[C@@H]2O [Compound 9, 2-Difluoromethoxy-3,17β-bis-hydroxyestra-1,3,5(10)-triene]
GI50 ([1]; Homo sapiens, MCF7, 96 h): 2600 nM | GI50 ([2]; Homo sapiens, MDA-MB-231, 48 h): 3030 nM | IC50 [10]: 12400 ± 100 nM

COc1cc2c(cc1O)CC[C@@H]1[C@@H]2CC[C@]2(C)[C@@H](OS(N)(=O)=O)CC[C@@H]12 [Compound 22]
% of the compound in the reaction mixture, 0 days [12, 18]: 0% | % of the compound in the reaction mixture, 15 days [12, 19]: 19% | % of the compound in the reaction mixture, 30 days [12, 20]: 31%

C[C@]12CC[C@@H]3c4cc(OC(F)F)c(OS(N)(=O)=O)cc4CC[C@H]3[C@@H]1CCC2=O [Compound 16, 2-Difluoromethoxy-3-sulfamoyloxyestra-1,3,5(10)-trien-17-one]
GI50 ([1]; Homo sapiens, MCF7, 96 h): 580 nM | GI50 ([2]; Homo sapiens, MDA-MB-231, 48 h): 990 nM | IC50 [10]: 4300 ± 200 nM | Colchicine binding (% Inhibition) [11]: 32 ± 4% | IC50 [13]: 56 nM | IC50 [14]: 5.6 nM

C[C@]12CC[C@@H]3c4cc(C(F)F)c(OS(N)(=O)=O)cc4CC[C@H]3[C@@H]1CCC2=O [Compound 23, 2-difluoromethylestrone sulfamate, reference compound]
times more potent than 16, JEG-3 lysate assay ([13]; vs 16): about 3 times | times more potent than 16, whole cells ([14]; vs 16): about 100 times | % of the compound in the reaction mixture, 0 days [12, 18]: 100% | % of the compound in the reaction mixture, 15 days [12, 19]: 24% | % of the compound in the reaction mixture, 30 days [12, 20]: 5%

C[C@]12CC[C@@H]3c4cc(OC(F)F)c(O)cc4CC[C@H]3[C@@H]1CCC2=O [Compound 15, 2-Difluoromethoxy-3-hydroxyestra-1,3,5(10)-trien-17-one]
GI50 ([1]; Homo sapiens, MCF7, 96 h): > 5000 nM | GI50 ([2]; Homo sapiens, MDA-MB-231, 48 h): > 10000 nM | IC50 [10]: > 20000 nM

COc1cc2c(cc1O)CC[C@@H]1[C@@H]2CC[C@]2(C)[C@@H](O)CC[C@@H]12 [Compound 1, 2-Methoxyestradiol, reference compound]
IC50 [10]: 8300 ± 800 nM | Colchicine binding (% Inhibition) [11]: 36 ± 3% | bioavailability [15]: ~1%

COc1cc2c(cc1OS(N)(=O)=O)CC[C@@H]1[C@@H]2CC[C@]2(C)[C@@H](OS(N)(=O)=O)CC[C@@H]12 [Compound 4, 2-methoxyestradiol-3,17-O,O-bissulfamate, reference compound]
GI50 [1, 16]: 520 nM | IC50 [10]: 2300 ± 100 nM | Colchicine binding (% Inhibition) [11]: 33 ± 3% | bioavailability [15]: ~85% | % of the compound in the reaction mixture, 0 days [12]: 100% | % of the compound in the reaction mixture, 15 days [12]: 81% | % of the compound in the reaction mixture, 30 days [12]: 69% | % hydrolysed (conversion into the phenol) after 30 days ([12]; 30 days): 31%

C[C@]12CC[C@@H]3c4cc(OC(F)F)c(O)cc4CC[C@H]3[C@@H]1CC[C@@H]2OS(N)(=O)=O [Compound 11, 2-Difluoromethoxy-3-hydroxy-17β-sulfamoyloxyestra-1,3,5(10)-triene]
GI50 ([1]; Homo sapiens, MCF7, 96 h): > 5000 nM | GI50 ([2]; Homo sapiens, MDA-MB-231, 48 h): > 10000 nM | GI50 [3, 21]: 648 nM | GI50 [4, 22]: 375 nM | GI50 ([5]; Homo sapiens): 427 nM | GI50 [6, 23]: 460 nM | GI50 [7, 24]: 383 nM | GI50 ([8]; Homo sapiens, SN12C): 1220 nM | IC50 ([9]; 60 cell): 813 nM | IC50 [10]: > 20000 nM | IC50 [13]: > 5000 nM | STS inhibition in JEG-3 lysate (in words) ([13]; JEG-3 lysate): inactive | % of the compound in the reaction mixture, 0 days [12, 18]: 0% | % of the compound in the reaction mixture, 15 days [12, 19]: 68% | % of the compound in the reaction mixture, 30 days [12, 20]: 92%

C[C@]12CC[C@@H]3c4cc(OC(F)F)c(OS(N)(=O)=O)cc4CC[C@H]3[C@@H]1CC[C@@H]2O [Compound 12, 2-Difluoromethoxy-3-sulfamoyloxy-17β-hydroxyestra-1,3,5(10)-triene]
GI50 ([1]; Homo sapiens, MCF7, 96 h): 1100 nM | GI50 ([2]; Homo sapiens, MDA-MB-231, 48 h): 1110 nM | GI50 [3, 21]: 634 nM | GI50 [4, 22]: 406 nM | GI50 ([5]; Homo sapiens): 313 nM | GI50 [6, 23]: 498 nM | GI50 [7, 24]: 386 nM | GI50 ([8]; Homo sapiens, SN12C): 692 nM | IC50 ([9]; 60 cell): 646 nM | IC50 [10]: 6600 ± 700 nM | Colchicine binding (% Inhibition) [11]: 22 ± 1% | IC50 [13]: 75 nM | IC50 [14]: 18.6 nM

COc1ccc(/C=C\c2cc(OC)c(OC)c(OC)c2)cc1O [CA-4, combretastatin A-4, reference compound]
Colchicine binding (% Inhibition) [11]: 98 ± 1%
